pCIP destab = p/CIP-EGFP fusion destabilizers, primary screen, fluorescence, F442A cells. Q05BA5. 16 h. decrease of EGFP signal, % at 10 µM. actives 0.01% (n = 290,000). AID 1984, 2009;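 active means EGFP signal decrease of at least 30% at 10 µM or well 3 SD below plate mean, unless failing retest; inactive means the rest, including hits failing retest or dose response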
Cardio protect = cardioprotection against H2O2-induced cell death, primary screen, uHTS, H9c2 cells, ATPLite luminescence; H9c2 cardiomyocytes, H2O2 injury protection, 2 h; protection from H2O2 cell death, % at 20 µM; actives 0.63% (n = 360,000); AID 588492, 2011;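 active means compounds giving at least 50% protection of heart cells from peroxide-induced death in the single-dose screen, raw or plate-pattern-corrected value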
GASC-1 inh = inhibitors of GASC-1 histone demethylase, primary screen, biochemical, fluorescence, DELFIA europium. Lysine-specific demethylase 4C (Homo sapiens), Q9H3R0. GST-JMJD2C(1-420) H3K9me3 demethylation. inhibition, % at 2.35 µM. actives 0.069% (n = 330,000). AID 2099, 2009;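 active means more than half of a compound's replicate wells show inhibition beyond 50%, single wells judged on their own value; inconclusive means some, but no more than half, of replicates pass 50% inhibition; inactive means no replicate passes 50% inhibition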;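 further: signal counts dimethyl H3K9 product captured on neutravidin plate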
Target sequence (Q9H3R0 1-420 limits assumed): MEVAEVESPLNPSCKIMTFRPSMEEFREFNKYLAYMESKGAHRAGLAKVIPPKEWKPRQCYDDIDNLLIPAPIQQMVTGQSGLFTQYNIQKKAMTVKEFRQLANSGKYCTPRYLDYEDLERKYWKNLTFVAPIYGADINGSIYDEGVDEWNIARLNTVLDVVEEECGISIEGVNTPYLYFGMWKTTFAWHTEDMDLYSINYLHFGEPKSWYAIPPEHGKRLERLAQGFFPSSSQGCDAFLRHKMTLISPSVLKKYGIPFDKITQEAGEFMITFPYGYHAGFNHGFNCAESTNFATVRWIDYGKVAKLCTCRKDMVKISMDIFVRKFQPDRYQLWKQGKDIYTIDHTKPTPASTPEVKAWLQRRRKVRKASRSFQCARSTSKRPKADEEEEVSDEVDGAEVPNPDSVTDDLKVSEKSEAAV
PP5 primary = PP5 phosphatase inhibitors, primary screen, biochemical, fluorescence. actives 0.18% (n = 320,000). Serine/threonine-protein phosphatase 5 (Homo sapiens), P53041. AID 1987, 2009. purified PP5c, OMFP substrate fluorescence. inhibition, % at 6.7 µM;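 active means inhibition above the campaign's mean inhibition across all tested compounds plus 3 SD, cut at about 9.5% in these data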
T cruzi inh = inhibitors of intracellular T. cruzi growth, primary screen, luminescence, NIH3T3 host cells | inhibition, % (no concentration beside the values) | actives 1.4% (n = 300,000) | AID 1885, 2009 | T. cruzi beta-gal in NIH3T3, 90 h;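 active means mean inhibition across valid replicates above about 55%, limit read from the data; inconclusive means mean below that limit but half or more replicates reach it; inactive means mean below it, under half of replicates reach it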;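 further: signal also drops with host cell toxicity which is not excluded here; higher percent means less beta-gal luminescence so fewer parasites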
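System: NIH/3T3 fibroblasts plus reporter T. cruzi. Medium: DMEM plus 2% FBS. Probe or stimulus: 5000 reporter trypomastigotes per well. Compound: single 50 nL compound addition per well in DMSO. Incubation: co-culture of at least 90 h after 3 h attachment. Detection: GalScreen β-gal luminescence, detergent lysis, 60 min. Evaluation: parasite load inhibition, %.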
CTSL1 counter = Fasciola hepatica cathepsin L1 inhibitors, primary screen, counter-screen for PFM18AAP inhibitor project, biochemical, QFRET, fluorogenic peptide substrate. recombinant F. hepatica cathepsin L1, Z-Leu-Arg-MCA fluorescence. inhibition, % at 5.96 µM. actives 0.49% (n = 300,000). AID 1906, 2009;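 active means inhibition above the mean of all tested compounds plus 3 SD, set per screening campaign, cut at about 17% in these data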
Large screens that a line does not name were inactive. Shown are actives, neighbours in structure and some others; about 2.4% of the full set was active somewhere.

CC(C)N1C(=O)S/C(=C/c2ccc3c(c2)n(C)c(=O)n3C)C1=O	Cardio protect 62.6
CC(Oc1ccc(F)cc1)C(=O)Nc1nc(-c2ccccn2)cs1 (configuration not stated)	Cardio protect 66.8 (no result: pCIP destab)
CCCCOc1ccc(CSC2=NCCN2)cc1[N+](=O)[O-]	T cruzi inh 66.3
Cc1cc2oc(=O)cc(C)c2cc1NC(=O)CCl	CTSL1 counter 79
COc1ccc(NC(=O)Nc2nnc([C@H]3C[C@H](O)[C@@H](CO)O3)s2)cc1	none (no result: pCIP destab, GASC-1 inh, PP5 primary, T cruzi inh, CTSL1 counter)
O=C(c1cccc(Br)c1)N1CCN(c2ccccn2)CC1	none (no result: pCIP destab, T cruzi inh)
C=CCSc1nnc(NC(=O)CN2C(=O)NC3(CCCC3)C2=O)s1	none
O=C(NNC1OC(CO)C(O)C(O)C1O)c1cccnc1 (configuration not stated)	none
N#CCCN(C(=O)COC(=O)CCc1nc2ccccc2c(=O)[nH]1)c1ccccc1F	Cardio protect 58 (no result: pCIP destab, T cruzi inh, CTSL1 counter)
O=C(N/N=C/c1ccccn1)c1ccc(Cl)cc1	none
COc1ccc(C(=O)NN/C=C/C(=O)c2ccc(Br)cc2)cc1	Cardio protect 58.5 (no result: pCIP destab, GASC-1 inh, PP5 primary, T cruzi inh, CTSL1 counter)
O=[N+]([O-])c1ccc(N2CCN(C(=S)NCc3ccc(Cl)cc3)CC2)cc1	T cruzi inh 57
COc1ccc(NC(=O)c2[nH]c(C)c(C(C)=O)c2C)cc1Cl	none
O=c1c2ccccc2nc(SCCN2CCCCC2)n1CCc1ccccc1	T cruzi inh 62.8
Oc1oc(-c2ccc(Br)cc2)nc1/C=N/c1ccccn1	CTSL1 counter 22.7
CSc1ccc(S(=O)(=O)N2CCC(C(=O)N3CCc4ccccc4C3)CC2)cc1	CTSL1 counter 19
COc1cccc(CC(=O)OCC(=O)N(C)CC(=O)Nc2ccc(Cl)c(C(F)(F)F)c2)c1	none (no result: pCIP destab)
Cc1ccc(C(c2c(C)n(C)n(-c3ccccc3)c2=O)c2c(C)n(C)n(-c3ccccc3)c2=O)s1	Cardio protect 59
O=C(OCCN1CCN(C2=NS(=O)(=O)c3ccccc32)CC1)c1ccccc1F	none
CCOc1ccc(Br)cc1S(=O)(=O)Nc1ccc(Cl)c(S(=O)(=O)N(C)C)c1	none
O=[N+]([O-])c1ccc(Cl)cc1Sc1nc2ccccc2o1	none
C[C@H](NC(=O)c1nc[nH]c1C(=O)NCC(=O)OCc1ccccc1)c1ccccc1	Cardio protect 84
COC(=O)c1ccccc1S(=O)(=O)N(Cc1ccco1)Cc1cc2cc(OC)ccc2[nH]c1=O	Cardio protect 59.3
O=C(CNC(=O)C1COc2ccccc2O1)N/N=C\c1cccc(O)c1 (configuration not stated)	none
CCN1CCCc2cc(CN(CCN3CCOCC3)C(=S)Nc3ccccc3OC)ccc21	T cruzi inh 57.3
CCNc1nnc(SCC(=O)NC2CCCCCC2)s1	none (no result: pCIP destab, GASC-1 inh, PP5 primary, T cruzi inh, CTSL1 counter)
CCCC(=O)Nc1ccc(C(=O)N/N=C/c2ccc([N+](=O)[O-])o2)cc1	none
COc1cc(NC(=O)c2csc(-c3ccncc3)n2)cc(C(=O)Nc2cccc(C(F)(F)F)c2)c1	Cardio protect 59.4
O=C(NCc1ccccc1)c1cc(C2CCCCN2S(=O)(=O)c2cccc3cccnc23)on1 (configuration not stated)	none (no result: pCIP destab, GASC-1 inh, PP5 primary, T cruzi inh, CTSL1 counter)
O=C(NCCc1cnc[nH]1)c1ccc(-c2ccccc2)cc1	T cruzi inh 60.4
Cc1nn(C)c(C(=O)Nc2c(C)nn(Cc3c(F)c(F)c(F)c(F)c3F)c2C)c1Br	none (no result: PP5 primary, T cruzi inh, CTSL1 counter)
N#C/C(=C1\CCCN1)c1nc2ccccc2c(=O)[nH]1	Cardio protect 73.5
C=CCNCCOCCOc1ccc(C)cc1Br	T cruzi inh 56
N#C/C(=C\c1ccc(O)c(O)c1)S(=O)(=O)c1ccccc1	Cardio protect 50.7
Oc1c(C(c2ccccc2Cl)N2CCCC2)ccc2cccnc12 (configuration not stated)	T cruzi inh 84
CCOC(=O)[C@H]1[C@H]2COc3ccc(Br)cc3[C@@H]2N2C(=O)c3cc(OC)c(OC)cc3NC(=O)[C@@]12C	Cardio protect 50.5 (no result: pCIP destab, T cruzi inh)
Cn1c(C(=O)OC(C(=O)NC(C)(C)C)c2cccnc2)cc2sccc21 (configuration not stated)	T cruzi inh 64.4
CCCc1nnn(S(=O)(=O)c2ccc([N+](=O)[O-])cc2)c1CCC	none (no result: pCIP destab, GASC-1 inh, PP5 primary, T cruzi inh, CTSL1 counter)
CCOC(=O)Nc1cccc(OCC(=O)Nc2ccccc2OCC)c1	CTSL1 counter 29.7
Cc1cc(C)c(-c2csc(NC(=O)COC(=O)c3ccc4c(c3)OCO4)n2)c(C)c1	T cruzi inh 54.9
Cc1ccsc1C1NC(=O)c2ccccc2N1 (configuration not stated)	none
O=C(N/N=C/c1ccccn1)c1ccccc1	none
C/C=C/c1ccc(OCC(=O)N(CCOC)c2c(N)n(CCCC)c(=O)[nH]c2=O)c(OC)c1	none (no result: pCIP destab)
CCOc1cccc(/C=C/c2ccc3cccc(O)c3n2)c1O	none
O=C(NCC1CCCO1)c1cccc(S(=O)(=O)Nc2ccc(SC(F)F)cc2)c1 (configuration not stated)	none (no result: pCIP destab, T cruzi inh, CTSL1 counter)
COc1ccc(/C(N)=N/OC(=O)c2c(-c3ccccc3Cl)noc2C)cc1OC	T cruzi inh 56.8 (no result: PP5 primary, CTSL1 counter)
Cc1ccc(Nc2ccc3nonc3c2[N+](=O)[O-])cc1	none
Cc1cc(C)c(OCC(=O)Nc2nc(-c3ccccn3)cs2)c(C)c1	Cardio protect 63.1, T cruzi inh 69.7
COc1cccc(C(=O)NC(=S)Nc2ccccc2N2CCCCC2)c1	none
O=S(=O)(Cc1ccccc1)NCC1CCCN(Cc2ccc(F)c(F)c2)C1 (configuration not stated)	T cruzi inh 61
O=C(Nc1ccnn1C1CCN(C(=O)CCc2ccc(F)cc2)CC1)C1CCOC1 (configuration not stated)	none
Oc1ccc(/C=N/N=C(c2ccccc2)c2ccccc2)c(O)c1O	Cardio protect 85.4 (no result: T cruzi inh)
